# Results as given in ChEMBL document CHEMBL4334447, “Discovery of 4-Aminoquinoline-3-carboxamide Derivatives as Potent Reversible Bruton's Tyrosine Kinase Inhibitors for the Treatment of Rheumatoid Arthritis” (J Med Chem, 2019).
# What was measured:
# [1] = molecular target: Tyrosine-protein kinase BTK (Homo sapiens, UniProt Q06187); experiment: Reversible inhibition of sodium orthovanadate-stimulated BTK autophosphorylation at Tyr223 residues in human Ramos cells preincubated for 2 hrs followed by sodium orthovanadate addition and measured after 15 mins by Western blot analysis; format: cell-based
# [2] = Stability in mouse plasma assessed as parent compound remaining at 1 uM measured after 2 hrs by LC-MS/MS analysis; format: ADME, cell-free; details: read-out: Stability
# Summary of the method: (§1)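 Compound at 1 µM initial concentration incubated 2 h at 37 °C in plasma. Quenched with 10 volumes of methanol containing internal standard, then centrifuged. Supernatant diluted with an equal volume of water and analysed by LC-MS/MS. Read-out is % parent remaining. Mean of three separate assays run in triplicate.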
# [3] = molecular target: Tyrosine-protein kinase Yes (Homo sapiens, UniProt P07947); experiment: Inhibition of human full-length recombinant YES using poly(Glu, Tyr) 4:1 as substrate measured after 40 mins in presence of [gamma-33P]-ATP by scintillation counting analysis
# Summary of the method: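 Started with Mg/ATP at room temperature; 40 min incubation. Stopped with 0.5% phosphoric acid, spotted onto Filtermat A, washed, scintillation counted. Mean of ≥3 assays in triplicate.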
# [4] = Stability in human plasma assessed as parent compound remaining at 1 uM measured after 2 hrs by LC-MS/MS analysis; format: ADME, cell-free; details: read-out: Stability; summary of the method: as §1
# Homo sapiens [5] = species: Homo sapiens; experiment: Selectivity ratio of IC50 for recombinant human N-terminal GST-fused TEC catalytic domain (359 to 631 residues) expressed in baculovirus expression system to IC50 for inhibition of FAM-labeled peptide binding to full-length human N-terminal GST-tagged BTK (2 to 659 residues) expressed in baculovirus infected Sf21 insect cells
# Summary of the method: (§2)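 Ratio of kinase IC50 to BTK IC50. BTK measured by off-chip mobility shift: compound preincubated 10 min with BTK in 50 mM HEPES pH 7.5, 0.01% Brij-35, then FAM-labelled peptide and ATP added, 28 °C. Stopped with EDTA buffer; percent conversion fitted for IC50. Each panel kinase assayed in triplicate.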
# [6] = molecular target: Proto-oncogene tyrosine-protein kinase Src (Homo sapiens, UniProt P12931); experiment: Inhibition of recombinant full-length human SRC using KVEKIGEGTYGVVYK as substrate measured after 40 mins in presence of [gamma33P]ATP by scintillation counting analysis
# Summary of the method: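 Started with Mg/ATP at room temperature; 40 min incubation. Stopped with 0.5% phosphoric acid, filtermat-spotted, washed, scintillation counted. Mean of ≥3 assays in triplicate.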
# Homo sapiens [7] = species: Homo sapiens; experiment: Selectivity ratio of IC50 for recombinant full-length human SRC to IC50 for inhibition of FAM-labeled peptide binding to full-length human N-terminal GST-tagged BTK (2 to 659 residues) expressed in baculovirus infected Sf21 insect cells; summary of the method: as §2
# [8] = Clearance in Sprague-Dawley rat at 2 mg/kg, iv by LC-MS/MS analysis; format: ADME, organism-based; details: in vivo
# Summary of the method: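 Male Sprague-Dawley rats (187-205 g, n=6 per route). IV group: 2 mg/kg by tail vein in 10% DMSO/90% PEG400, fed animals. Oral group: 5 mg/kg as a 0.5% methylcellulose suspension, fasted animals. Jugular cannula blood taken pre-dose and from 0.033 h (iv only) to 24 h. Plasma stored at -20 °C and analysed by LC-MS/MS.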
# [9] = Stability in Sprague-Dawley rat plasma assessed as parent compound remaining at 1 uM measured after 2 hrs by LC-MS/MS analysis; format: ADME, cell-free; details: read-out: Stability; summary of the method: as §1
# [10] = Inhibition of recombinant mouse full-length BLK V421E mutant using poly(Glu, Tyr) 4:1 as substrate measured after 40 mins in presence of [gamma33P]ATP by scintillation counting analysis
# Summary of the method: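 Radiometric assay with BLK in 50 mM Tris pH 7.5, 0.1 mM EGTA, 0.1 mM Na3VO4, 0.1% mercaptoethanol, 0.1 mg/mL poly(Glu,Tyr) 4:1, 10 mM Mg acetate and [γ-33P]-ATP. Started with Mg/ATP at room temperature; 40 min. Stopped with 0.5% phosphoric acid, filtermat-spotted, washed, scintillation counted. Mean of ≥3 assays in triplicate.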
# [11] = molecular target: T1, Tyrosine-protein kinase ITK/TSK (Homo sapiens, UniProt Q08881); experiment: Inhibition of recombinant human ITK (352 to 617 residues) using myelin basic protein as substrate measured after 40 mins in presence of [gamma33P]ATP by scintillation counting analysis
# T1 sequence (Q08881 whole entry): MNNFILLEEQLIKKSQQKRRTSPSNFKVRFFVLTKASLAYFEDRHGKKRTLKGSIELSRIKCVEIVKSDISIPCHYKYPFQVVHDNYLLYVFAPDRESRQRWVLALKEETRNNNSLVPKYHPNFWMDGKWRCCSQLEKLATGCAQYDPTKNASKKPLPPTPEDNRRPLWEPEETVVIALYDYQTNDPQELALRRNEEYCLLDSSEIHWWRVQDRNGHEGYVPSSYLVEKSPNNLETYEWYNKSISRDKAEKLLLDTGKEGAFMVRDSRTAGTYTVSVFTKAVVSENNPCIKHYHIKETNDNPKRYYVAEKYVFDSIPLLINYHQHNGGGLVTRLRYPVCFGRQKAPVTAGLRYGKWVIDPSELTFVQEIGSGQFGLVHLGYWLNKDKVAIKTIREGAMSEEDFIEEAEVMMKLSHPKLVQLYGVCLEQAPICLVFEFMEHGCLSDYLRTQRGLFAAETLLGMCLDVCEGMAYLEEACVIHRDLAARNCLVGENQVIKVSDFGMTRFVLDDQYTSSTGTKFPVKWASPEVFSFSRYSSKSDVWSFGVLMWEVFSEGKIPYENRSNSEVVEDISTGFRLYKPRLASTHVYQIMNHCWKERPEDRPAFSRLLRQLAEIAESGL
# Homo sapiens [12] = species: Homo sapiens; experiment: Selectivity ratio of IC50 for human full-length recombinant FYN to IC50 for inhibition of FAM-labeled peptide binding to full-length human N-terminal GST-tagged BTK (2 to 659 residues) expressed in baculovirus infected Sf21 insect cells; summary of the method: as §2
# [13] = Stability in monkey plasma assessed as parent compound remaining at 1 uM measured after 2 hrs by LC-MS/MS analysis; format: ADME, cell-free, Macaca mulatta; details: rhesus monkey, read-out: Stability; summary of the method: as §1
# [14] = Toxicity in complete freund's adjuvant-induced DBA/1 mouse arthritis model assessed as effect on appetite at 10 mg/kg, po qd administered starting from 29 day post-CFA challenge and measured on day 29, 33, 36, 40 and 43; format: organism-based; details: in vivo, 696 h
# Summary of the method: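 CIA in male DBA/1 mice: intradermal bovine type II collagen in CFA on day 0, collagen II in IFA boost on day 20. Randomized on day 29 and given oral doses once daily (n=6 per group) alongside vehicle and naive groups. Body weights recorded over the study days.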
# [15] = molecular target: Epidermal growth factor receptor (Homo sapiens, UniProt P00533); experiment: Inhibition of recombinant human GST-tagged EGFR cytoplasmic domain (668 to 1210 residues) expressed in baculovirus expression system using Z'-lyte-labelled tyr-4 peptide as substrate measured after 1 hr by FRET assay
# Summary of the method: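 Z'-LYTE kinase assay. Compounds tested as 3-fold serial dilutions in aqueous solution containing 4% DMSO. Fluorescence read at 400 nm excitation and 445/520 nm emission. IC50 is the mean of ≥3 assays in triplicate.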
# Sequence of Tyrosine-protein kinase Yes (P07947 whole entry): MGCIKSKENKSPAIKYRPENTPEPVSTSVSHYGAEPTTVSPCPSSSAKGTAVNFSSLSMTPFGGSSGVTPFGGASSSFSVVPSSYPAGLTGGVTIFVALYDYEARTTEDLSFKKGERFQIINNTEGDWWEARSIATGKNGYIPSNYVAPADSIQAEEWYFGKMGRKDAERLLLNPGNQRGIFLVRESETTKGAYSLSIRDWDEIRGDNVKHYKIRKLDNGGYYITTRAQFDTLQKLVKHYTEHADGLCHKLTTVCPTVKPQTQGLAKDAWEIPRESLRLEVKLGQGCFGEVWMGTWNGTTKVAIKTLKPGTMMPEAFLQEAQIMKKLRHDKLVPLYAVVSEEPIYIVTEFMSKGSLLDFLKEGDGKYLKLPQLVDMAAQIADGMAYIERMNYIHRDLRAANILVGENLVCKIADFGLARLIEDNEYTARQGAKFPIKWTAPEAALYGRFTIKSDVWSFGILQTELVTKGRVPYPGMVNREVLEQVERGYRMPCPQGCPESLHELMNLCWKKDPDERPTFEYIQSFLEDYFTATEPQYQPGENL
# Sequence of Tyrosine-protein kinase BTK (Q06187 whole entry): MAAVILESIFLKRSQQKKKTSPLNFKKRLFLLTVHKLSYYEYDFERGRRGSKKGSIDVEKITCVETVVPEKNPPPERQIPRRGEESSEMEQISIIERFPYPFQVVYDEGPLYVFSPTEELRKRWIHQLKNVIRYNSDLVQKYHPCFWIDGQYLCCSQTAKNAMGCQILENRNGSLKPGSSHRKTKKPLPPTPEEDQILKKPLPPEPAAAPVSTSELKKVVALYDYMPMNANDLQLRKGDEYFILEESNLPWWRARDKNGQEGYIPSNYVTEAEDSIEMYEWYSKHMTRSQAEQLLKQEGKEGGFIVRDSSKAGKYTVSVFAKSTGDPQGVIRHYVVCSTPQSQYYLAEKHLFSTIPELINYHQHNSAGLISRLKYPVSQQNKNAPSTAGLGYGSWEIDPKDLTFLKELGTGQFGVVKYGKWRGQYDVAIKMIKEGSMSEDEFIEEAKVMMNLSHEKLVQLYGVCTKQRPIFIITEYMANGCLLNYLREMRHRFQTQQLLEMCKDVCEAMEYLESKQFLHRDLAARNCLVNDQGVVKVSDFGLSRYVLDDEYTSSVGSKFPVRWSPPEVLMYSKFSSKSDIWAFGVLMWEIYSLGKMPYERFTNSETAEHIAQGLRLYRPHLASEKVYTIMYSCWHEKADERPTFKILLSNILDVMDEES
# Sequence of Epidermal growth factor receptor (P00533 whole entry, the tested form may be a part): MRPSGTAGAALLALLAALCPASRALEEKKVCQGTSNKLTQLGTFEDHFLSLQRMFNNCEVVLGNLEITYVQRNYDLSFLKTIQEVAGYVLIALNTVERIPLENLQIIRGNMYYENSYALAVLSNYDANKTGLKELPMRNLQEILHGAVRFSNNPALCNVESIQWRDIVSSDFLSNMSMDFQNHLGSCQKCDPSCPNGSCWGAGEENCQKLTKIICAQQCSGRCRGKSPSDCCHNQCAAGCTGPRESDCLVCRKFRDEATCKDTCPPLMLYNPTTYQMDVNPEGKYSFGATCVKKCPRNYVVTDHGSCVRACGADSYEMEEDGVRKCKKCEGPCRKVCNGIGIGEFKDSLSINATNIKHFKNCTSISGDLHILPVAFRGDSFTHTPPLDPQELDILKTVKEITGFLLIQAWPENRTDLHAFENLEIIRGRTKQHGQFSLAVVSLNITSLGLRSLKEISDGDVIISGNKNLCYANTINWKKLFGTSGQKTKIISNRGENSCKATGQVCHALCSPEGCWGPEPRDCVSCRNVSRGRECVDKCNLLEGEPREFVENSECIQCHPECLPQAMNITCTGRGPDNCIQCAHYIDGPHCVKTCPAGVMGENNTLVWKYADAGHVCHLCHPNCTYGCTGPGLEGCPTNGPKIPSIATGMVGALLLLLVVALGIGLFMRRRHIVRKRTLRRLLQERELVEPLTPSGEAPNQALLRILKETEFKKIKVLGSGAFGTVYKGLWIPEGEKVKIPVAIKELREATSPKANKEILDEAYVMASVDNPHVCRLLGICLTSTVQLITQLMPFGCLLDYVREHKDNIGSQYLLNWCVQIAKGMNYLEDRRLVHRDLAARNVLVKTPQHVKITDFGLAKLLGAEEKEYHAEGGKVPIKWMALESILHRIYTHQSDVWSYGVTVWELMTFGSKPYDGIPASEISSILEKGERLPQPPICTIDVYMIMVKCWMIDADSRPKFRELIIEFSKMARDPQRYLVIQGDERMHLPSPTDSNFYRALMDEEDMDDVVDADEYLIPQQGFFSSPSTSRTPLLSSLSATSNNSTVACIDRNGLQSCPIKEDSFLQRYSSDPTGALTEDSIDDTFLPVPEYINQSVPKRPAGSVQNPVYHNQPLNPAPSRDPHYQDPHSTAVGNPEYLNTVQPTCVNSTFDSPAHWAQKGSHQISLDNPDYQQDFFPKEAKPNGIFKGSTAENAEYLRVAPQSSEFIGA
# Sequence of Proto-oncogene tyrosine-protein kinase Src (P12931 2-536 limits assumed): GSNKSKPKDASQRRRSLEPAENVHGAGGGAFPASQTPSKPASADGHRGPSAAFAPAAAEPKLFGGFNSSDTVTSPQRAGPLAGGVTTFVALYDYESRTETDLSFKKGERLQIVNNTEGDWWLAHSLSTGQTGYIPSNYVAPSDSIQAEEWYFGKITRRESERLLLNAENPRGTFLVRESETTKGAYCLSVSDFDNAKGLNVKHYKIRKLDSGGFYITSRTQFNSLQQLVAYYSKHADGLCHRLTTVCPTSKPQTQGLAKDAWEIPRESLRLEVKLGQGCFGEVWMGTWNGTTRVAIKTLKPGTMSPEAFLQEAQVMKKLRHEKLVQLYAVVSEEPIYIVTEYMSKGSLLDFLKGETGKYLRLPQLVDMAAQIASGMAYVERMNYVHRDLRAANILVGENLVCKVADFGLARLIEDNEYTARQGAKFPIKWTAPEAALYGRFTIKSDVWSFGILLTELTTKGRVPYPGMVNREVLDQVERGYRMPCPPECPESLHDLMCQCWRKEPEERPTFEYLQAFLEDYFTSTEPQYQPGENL
smiles,measurement,setting,value
COc1cc2cn[nH]c2cc1-c1ccc(F)c2c(N)c(C(N)=O)cnc12,EC50,[1],42.7 nM
same,"remaining at 2 h, 1 µM",[2],98%
same,IC50,[3],> 10 µM
same,"remaining at 2 h, 1 µM",[4],93%
same,Ratio IC50,Homo sapiens [5],43
same,IC50,[6],903 nM
same,Ratio IC50,Homo sapiens [7],170
same,clearance,[8],20.8 mL/min/kg
same,"remaining at 2 h, 1 µM",[9],96%
same,IC50,[10],150 nM
same,IC50,[11],307 nM
same,Ratio IC50,Homo sapiens [12],31
same,"remaining at 2 h, 1 µM",[13],88%
same,Activity,[14],Non-Toxic
same,IC50,[15],> 2000 nM
